# In ChEMBL document CHEMBL3414570, “Small molecule binding sites on the Ras:SOS complex can be exploited for inhibition of Ras activation” (J Med Chem, 2015):
# Calls of active or inactive are those of the source. No cut-off for these calls is given here.
# What was measured:
# [1] = Binding affinity to 6His-TEV-SH-HRas(1 to 166) (unknown origin)/6His-TEV-SH-SOS (unknown origin) complex by nuclear magnetic resonance analysis; set-up: species or system Homo sapiens
# Homo sapiens [2] = species: Homo sapiens; experiment: Inhibition of SOS (unknown origin) at 200 uM incubated for 2.5 hrs followed by KRas-GDP addition measured after 4 hrs by HTRF method
# Procedure, shortened: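 SOS preincubated with compound (200 μM final during preincubation) 2.5 h ambient; streptavidin-europium then biotin-KRas-GDP added, 4 h. GST-Raf/anti-GST-XL665 plus GTPγS started exchange; final 3 nM KRas, 1 µM SOS, 1 μM GTPγS. HTRF read at 60 min; inhibition relative to DMSO (0%) and no-KRas (100%) controls.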
# Homo sapiens [3] = species: Homo sapiens; experiment: Inhibition of Kras:GDP:SOS complex (unknown origin) at 200 uM after 2.5 hrs by HTRF method
# Procedure, shortened: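 Biotin-KRas-GDP plus SOS preincubated with compound (200 μM final during preincubation) 2.5 h ambient; streptavidin-europium in DTT-containing buffer added, 4 h. GST-Raf/anti-GST-XL665 plus GTPγS then added; final 3 nM KRas, 1 µM SOS, 1 μM GTPγS. HTRF read at 60 min; inhibition relative to DMSO (0%) and no-KRas (100%) controls.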
# [4] = molecular target: GTPase KRas (Homo sapiens) (UniProt P01116); experiment: Inhibition of biotinylated KRas-GDP (unknown origin) at 200 uM incubated for 2.5 hrs followed by SOS addition measured after 4 hrs by HTRF method
# Sequence of GTPase KRas (Homo sapiens) (P01116 whole entry, looked up): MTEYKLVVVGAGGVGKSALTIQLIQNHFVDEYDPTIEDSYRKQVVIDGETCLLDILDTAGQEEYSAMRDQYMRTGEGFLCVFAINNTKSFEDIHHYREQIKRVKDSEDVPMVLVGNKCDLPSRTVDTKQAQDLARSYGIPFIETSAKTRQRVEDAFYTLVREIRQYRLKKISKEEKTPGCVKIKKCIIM
# Procedure, shortened: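 Biotin-KRas-GDP preincubated with compound (200 μM final during preincubation) 2.5 h ambient; streptavidin-europium then SOS added, 4 h equilibration. GST-Raf/anti-GST-XL665 premix plus GTPγS added to start exchange; final 3 nM KRas, 1 µM SOS, 1 μM GTPγS, 10 nM GST-Raf. HTRF read at 60 min (665/615 nm); inhibition relative to DMSO (0%) and no-KRas (100%) controls.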
# [5] = molecular target: GTPase KRas (Homo sapiens) (UniProt P01116); experiment: Time dependent inhibition of wild-type KRas (unknown origin) assessed as SOS-mediated MANT-dGDP displacement at 200 uM by microplate reader analysis
# Procedure, shortened: (§1)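 KRas (WT, G12V or G12C) preequilibrated 4 h with SOS and MANT-dGDP in HEPES/NaCl/MgCl2/Tween-20 buffer; added to compound (200 μM final). Fluorescence read kinetically (ex 350/em 450 nm) to 85 min; each well referenced to time zero and to DMSO controls.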
# [6] = system: GTPase KRas (Homo sapiens), P01116 [G12V]; experiment: Time dependent inhibition of KRas G12V mutant (unknown origin) assessed as SOS-mediated MANT-dGDP displacement at 200 uM by microplate reader analysis; procedure, shortened: as §1
# Sequence of GTPase KRas (Homo sapiens), P01116 [G12V] (P01116 whole entry G12V): as the sequence (P01116 whole entry, looked up) above, with G12V counted along it
# [7] = system: GTPase KRas (Homo sapiens), P01116 [G12C]; experiment: Time dependent inhibition of KRas G12C mutant (unknown origin) assessed as SOS-mediated MANT-dGDP displacement at 200 uM by microplate reader analysis; procedure, shortened: as §1
# Sequence of GTPase KRas (Homo sapiens), P01116 [G12C] (P01116 whole entry G12C): as the sequence (P01116 whole entry, looked up) above, with G12C counted along it
SMILES,Kd [1] [µM],inhibition (Homo sapiens [2]),inhibition (Homo sapiens [3]),further results
CSc1nc(-c2c(C)cccc2C)nc(N2CCNCC2)n1,1600,–,–,–
Brc1ccc2cc[nH]c2c1,6000,–,–,–
CCN1C(=O)C=C(c2cc(Cl)cc(C(N)=O)c2)C1=O,–,inactive,40%,–
CCN1C(=O)C=C(c2cc(C#N)cc(C(=O)O)c2)C1=O,–,inactive,inactive,inhibition [4]: inactive
CCN1C(=O)C=C(c2cccc(CN)c2)C1=O,–,inactive,inactive,inhibition [4]: inactive
O=C1C=CC(=O)N1C1CCS(=O)(=O)C1 (stereo not drawn),–,inactive,40%,–
COc1ccc(S(=O)(=O)Nc2nccs2)cc1,6000,–,–,–
Brc1ccc(CN2CCCC2)cc1,1300,–,–,–
OC1(c2ccc(Br)cc2)CCNCC1,1700,–,–,–
Nc1ccc(S(=O)(=O)NC(=O)C2CC2)cc1,6000,–,–,–
CCN1C(=O)C=C(c2cccc(C(N)=O)c2)C1=O,–,inactive,inactive,inhibition [5]: Active; inhibition [6]: Active; inhibition [7]: Active; inhibition [4]: inactive
Nc1ccc(S(=O)(=O)N2CCCCC2=O)cc1,3000,–,–,–
